Scp1 inh: inhibitors of human Scp-1 phosphatase; Recombinant Scp1, phosphopeptide, malachite green phosphate absorbance; inhibition, % at 20 µM; 340,000 compounds, 0.88% hits; AID 493091;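 active = inhibition above about 50% at 20 µM, limit read from the data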;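 also: plate controls were DMSO wells with enzyme for no effect and wells lacking enzyme for full effect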
Target sequence (Q9GZU7 76-261 limits assumed): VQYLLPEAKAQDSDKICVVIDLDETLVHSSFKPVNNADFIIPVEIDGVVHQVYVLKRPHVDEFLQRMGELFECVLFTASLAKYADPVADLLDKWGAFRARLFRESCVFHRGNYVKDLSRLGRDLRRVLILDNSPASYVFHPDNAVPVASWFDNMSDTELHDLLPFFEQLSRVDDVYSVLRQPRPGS
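assay system = SCP-1 phosphatase catalytic domain, residues 76-261 | buffer or medium = 50 mM Tris acetate pH 5.5, 0.005% Tween-20, 10 mM MgCl2 | incubation = enzyme reaction 45 min at room temperature, colour 5 min, stabilisation 30 min | signal = Phosphate-binding colour reagent, absorbance read at 630 nm | measure = % inhibition at 20 µM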
SUMO1-SIM PPI: alters human SUMO1 binding to SIM partners | P63165 | SUMO1 binding to a labelled peptide, TR-FRET, 1 h | inhibition, % at 20 µM | 360,000 compounds, 0.33% hits | AID 602429; in the data active = inhibition above about 37%
Target sequence (P63165 whole entry, looked up): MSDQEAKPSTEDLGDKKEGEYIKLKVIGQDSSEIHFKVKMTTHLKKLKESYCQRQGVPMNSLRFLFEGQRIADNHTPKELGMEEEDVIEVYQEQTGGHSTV
STEP inh: STEP (human) phosphatase inhibition; P54829; recombinant STEP, OMFP fluorogenic substrate, fluorescence; inhibition, % at 20 µM; 360,000 compounds, 0.25% hits; AID 588621;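 active = inhibition at 20 µM, scaled per plate between control wells, above about 37%, limit read from the data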;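 also: 0% = DMSO with enzyme and substrate and 100% = substrate only without enzyme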
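System: STEP (striatal-enriched tyrosine phosphatase) enzyme, cell-free; medium: Bis-Tris pH 6.0 buffer with DTT, detergent; dosing: 20 µM, 1% DMSO; times: reaction 20 min, ambient temperature; detection: fluorescence, 480/540 nm; read-out basis: normalized % inhibition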
DNMT1 inh: DNMT1 (human) enzyme inhibition. P26358. DNMT1 molecular beacon, Hinp1I cleavage, fluorescence. inhibition (reported as % activation of signal), % at 10 µM. 360,000 compounds, 0.83% hits. AID 588458; in the data active = inhibition above about 50%
GRK2 inh: human GRK2 inhibition via aptamer displacement; P25098; bead flow cytometry, FAM-aptamer displacement from GRK2; inhibition of aptamer binding, % at 10 µM; 330,000 compounds, 0.59% hits;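 active = inhibition of aptamer binding above 40%, roughly 3 SD of noise, on plates passing a quality check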;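 also: median bead fluorescence of bound FAM aptamer so fluorescent compounds give negative values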
LMPTP inh: LMPTP (human) inhibition; recombinant LMPTP-A, OMFP fluorogenic substrate, fluorescence intensity; inhibition, % at 20 µM; 360,000 compounds, 0.22% hits; AID 651560;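 active = compounds that cut the enzyme signal by at least half of the control window in the single-dose screen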;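 also: plate controls were DMSO wells with enzyme plus substrate for no effect and substrate without enzyme for full effect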
Target sequence (P24666 whole entry, looked up): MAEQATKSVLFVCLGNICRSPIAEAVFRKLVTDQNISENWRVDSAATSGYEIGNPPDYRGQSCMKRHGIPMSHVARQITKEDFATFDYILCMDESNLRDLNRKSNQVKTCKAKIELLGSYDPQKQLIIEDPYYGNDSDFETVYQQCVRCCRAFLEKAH
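test system = LMPTP-A | amount = 0.625 nM LMPTP-A final | reagent = fluorogenic phosphatase substrate OMFP at 400 µM final | incubation = 50 min at room temperature | benchmarks = no-enzyme low control, uninhibited high control | medium = Bis-Tris pH 6.0, DTT, detergent | signal = fluorescence intensity of OMFP turnover product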
GRK2 CP1: confirmation of human GRK2 inhibitors displacing RNA aptamer; shares compounds with GRK2 inh; bead-bound GRK2, FAM-aptamer displacement, flow cytometry; aptamer displacement, % at 10 µM; 2,000 compounds, 4% hits;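 active = aptamer displacement above 40%, near three times the noise of non-fluorescent compounds, on plates passing quality checks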;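 also: negative values mostly reflect intrinsic compound fluorescence rather than true enhancement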
Aptamer quench 1: counter-screen for GRK2 aptamer inhibitors: fluorescent aptamer quenchers; shares compounds with GRK2 inh; 110 tested, under 10 active; fluorescence change (kMESF span), kMESF (concentration not given with the values); Fluorescent RNA aptamer beads, quenching, flow cytometry; active compounds read high;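 active = compounds whose bead fluorescence drops by more than 37 kMESF across the dose range, marking them as dye quenchers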
FAM quench CP1: quenches fluorescent RNA aptamer, GRK2 hit artifact; 2,000 tested, under 10 active; AID 504580; Carboxyfluorescein RNA aptamer on beads, flow cytometry quenching; active compounds read low; shares compounds with GRK2 inh; fluorescence response (% of DMSO), % at 10 µM;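 active = compounds that quench the bead-bound fluorescent RNA probe, cutting fluorescence to under half of the solvent control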;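 also: counterscreen run without GRK2 so only probe quenching by compound is measured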
GRK2 CP2: human GRK2 inhibition confirmation, cherry pick 2; bead-bound GRK2, FAM-aptamer displacement, flow cytometry; inhibition of aptamer binding, % at 10 µM; AID 504782; shares compounds with GRK2 inh; 360 tested, under 10 active;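 active = inhibition of aptamer binding above 40%, about triple the noise seen with nonglowing compounds, on plates passing quality control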;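 also: negative values mostly come from compounds that fluoresce themselves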
FAM quench CP2: counter-screen for GRK2 binding hits: quenchers of fluorescent RNA aptamer | shares compounds with GRK2 inh | 360 tested, under 10 active | carboxyfluorescein RNA aptamer beads, flow cytometry quenching; active compounds read low | AID 588494 | fluorescence response vs DMSO, % at 10 µM;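 active = response vs DMSO under 50%, meaning signal dropped by over half, treated as fluorescence quencher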;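 also: labelled aptamer on streptavidin beads without GRK2 as a quench counter-screen; 100% = bead fluorescence of DMSO wells and lower means quenching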
Starred values were filed as active, the others as inactive; i = inactive; nt = no result given. Rows were chosen to be rich in hits. Some 2.2% of all compounds tested hit in one or more screens of this group.

SMILES	Scp1 inh	SUMO1-SIM PPI	STEP inh	DNMT1 inh	GRK2 inh	LMPTP inh	GRK2 CP1	FAM quench CP1	others
O=C(c1ccco1)N(CCCN1CCOCC1)c1nc(-c2ccc(Cl)cc2)cs1	0	6	-2	-13	2	0	1	103
CCc1ccc(N(CC)C(=O)c2cn(C)c(=O)c3ccccc23)cc1	-12	9	-1	-2	29	-1	0	102
CC(C)NC(=O)C1(C)CSCC(=O)N1CCCN1CCOCC1 (stereo unspecified)	nt	-2	nt	nt	nt	-5	nt	nt
Cc1occc1C(=O)N/N=C/C(Br)=C/c1ccccc1	-5	-16	-2	2	39	1	1	94
Cc1cc(OCC(=O)NC(Cc2c[nH]c3ccc(O)cc23)C(=O)O)c2c(C)c(C)c(=O)oc2c1 (stereo unspecified)	12	2	-1	0	2	0	nt	nt
CCCCCC(=O)N1CC2(CC(c3cccc(NC(=O)COc4ccc(Cl)cc4)c3)=NO2)C[C@@H]1C(N)=O (stereo partly specified)	0	-4	2	-3	4	1	nt	nt	GRK2 CP2=-21;FAM quench CP2=101
Cc1cn([C@H]2C[C@H](O)[C@@H](/C=C/C(=O)NCCN3CCCCC3)O2)c(=O)[nH]c1=O	nt	4	-1	14	nt	-1	nt	nt
Cc1ccccc1Cn1ccc(NC(=O)c2cnn3c(C(F)(F)F)cc(-c4ccco4)nc23)n1	-9	-8	2	-4	31	4	2	90
Cc1c(NC(=O)CN2C(=O)C3C4C=CC(C4)C3C2=O)c(=O)n(-c2ccccc2)n1C (stereo unspecified)	-7	0	4	3	1	0	nt	nt
COc1ccc(C2Nc3cccc4cccc(c34)N2)cc1Br	9	13	11	-6	68*	6	-7	100
CCOc1cc(N2CCOCC2)c(OCC)cc1NC(=O)c1cc(S(=O)(=O)N2CCOCC2)ccc1F	-3	1	-2	-1	5	0	-2	96
CC1CCN(S(=O)(=O)c2cc(C(=O)N3CCN(c4ccccc4)CC3)ccc2Br)CC1	nt	5	1	1	nt	2	nt	nt
COc1ccc2c(c1)c(=O)oc1cc(OCC(=O)N3CCC(C)CC3)ccc12	77*	7	0	63*	47*	13	1	100
CCOC(=O)c1sc(NCc2ccco2)c(-c2nc3ccccc3s2)c1N	-5	-2	-1	-8	68*	3	70*	102	Aptamer quench 1=-3.2
Cc1nc(SCC(=O)Nc2c(C)nn(C)c2C)c2cnn(-c3ccccc3)c2n1	-10	3	-1	-2	1	-1	nt	nt
CCOc1ccccc1N(C)C(=O)CCS(=O)(=O)c1ccc2c(c1)NC(=O)CO2	3	1	0	1	0	-1	nt	nt	GRK2 CP2=i;FAM quench CP2=107
CC1(C(=O)O)CCCN1C(=O)c1ccco1 (stereo unspecified)	nt	-2	-2	5	nt	-1	nt	nt
CCc1ccc(NC(=S)NC(=O)CC(C)C)cc1	-15	5	-1	7	69*	1	0	102
O=C(c1cc(-c2ccncc2)nc2ccc(Br)cc12)N1CCN(c2ccccn2)CC1	-2	-9	5	-4	93*	1	-5	98
O=C(O)C1CC(c2ccccc2F)=NO1 (stereo unspecified)	11	5	2	18	6	-2	nt	nt	GRK2 CP2=-25;FAM quench CP2=102
Cc1ccnn1CCC(=O)N1CCCC(CCC(=O)NCc2ccccc2F)C1 (stereo unspecified)	-2	-1	0	4	3	0	0	99
O=C(Nc1nc2ccccc2s1)c1cc(-c2ccco2)nc2ccccc12	4	13	1	8	2	0	nt	nt
CCOC1=C2CN(S(=O)(=O)c3ccc(C)cc3)[C@H](c3cccc4ccccc34)C[C@H]2[C@H]2C(=O)N(c3ccccc3)C(=O)[C@H]2C1	nt	2	0	-2	nt	-1	nt	nt
Nc1ccc(Nc2ccc([N+](=O)[O-])cc2[N+](=O)[O-])cc1	6	-30	-3	23	84*	2	2	92
O=C(N/N=C/c1ccc(O)cc1)c1[nH]c2ccc(Br)cc2c1-c1ccccc1	4	-2	1	-17	51*	2	-7	100
SMILES	Scp1 inh	SUMO1-SIM PPI	STEP inh	DNMT1 inh	GRK2 inh	LMPTP inh	GRK2 CP1	FAM quench CP1	others
COCCN1C(=O)N[C@@H](c2cccc(F)c2)C(C(=O)OC)=C1C	-8	-1	-1	7	91*	-1	0	105
COc1ccc(CNc2cccnc2Cl)cc1	nt	0	nt	nt	nt	-1	nt	nt
COC(=O)/C=C1/C(=O)N/C(=N\c2nc(C)cc(C)n2)N1c1ccc(OC)cc1	-5	-3	-4	1	0	-1	nt	nt
O=C(NC1CCCC1)C(c1ccsc1)N(Cc1ccccc1)C(=O)Cc1cccs1 (stereo unspecified)	-14	2	2	-3	15	0	-4	106
O=C(CCCC(=O)c1ccccc1)Nc1ccc(F)cc1	-12	-5	1	5	0	-2	nt	nt
COC(=O)[C@]12CCCCC=C1N(Cc1ccc3c(c1)OCO3)C(=O)[C@H](CC(=O)N1CCSCC1)C2	nt	-1	nt	nt	nt	0	nt	nt
CCN1/C(=C/c2ccc3cccc(C)c3[n+]2CC)Sc2ccccc21	41	-96	3	8	91*	34	69*	144	Aptamer quench 1=-115
Cc1cc(C)c(OCC(=O)N2CCN(c3ncc(C(F)(F)F)cc3Cl)CC2)c(C)c1	-5	0	4	3	80*	6	nt	nt	GRK2 CP2=19;FAM quench CP2=100
COc1ccc(CCNS(=O)(=O)c2ccc3c(c2)OCCO3)cc1OC	-5	1	0	1	0	0	nt	nt

Screening data: PubChem BioAssay, several laboratories
